Drawing on ChEMBL document CHEMBL1131443, “Development of dual-acting agents for thromboxane receptor antagonism and thromboxane synthase inhibition. 3. Synthesis and biological activities of oxazolecarboxamide-substituted omega-phenyl-omega-(3-pyridyl)alkenoic acid derivatives and related compounds” (J Med Chem, 1998), this text covers IC50 and Kd for twelve compounds.

The structures appear in SMILES notation.

One assay is filed under the species Homo sapiens. As to the kind of experiment: Inhibition of U-46,619 (1 uM)-induced platelet aggregation in human platelet-rich plasma(PRP). In kind it is functional. The gist of the method: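 Citrated blood (1/10 volume 3.8% trisodium citrate) from volunteers free of platelet-affecting medication for 10 days; PRP spun at 100g for 12 min. Compound or vehicle preincubated with PRP for 1 min at 37 °C. Aggregation induced with U46619 and followed for 3 min.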

In another assay the target is T1, Thromboxane A2 receptor (Homo sapiens, UniProt P21731).
T1 sequence (P21731 whole entry): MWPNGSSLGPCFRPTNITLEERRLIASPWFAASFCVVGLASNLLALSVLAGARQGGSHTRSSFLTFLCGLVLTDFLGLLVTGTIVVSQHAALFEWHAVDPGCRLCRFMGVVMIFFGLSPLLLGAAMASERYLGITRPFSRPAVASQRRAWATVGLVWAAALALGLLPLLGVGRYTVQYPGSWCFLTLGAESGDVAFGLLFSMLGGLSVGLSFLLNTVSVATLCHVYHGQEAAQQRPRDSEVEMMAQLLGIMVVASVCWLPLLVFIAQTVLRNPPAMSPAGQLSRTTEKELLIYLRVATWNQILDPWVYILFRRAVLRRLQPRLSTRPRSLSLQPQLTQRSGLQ
As to the kind of experiment: In vitro for antagonistic activity against […]. The assay is classed as functional. The method, boiled down:
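Buffer was 10 mM Hepes, 2 mM CHAPS and 10 μM indomethacin, pH 7.4. Competitor range 10^-10 to 10^-5 M; incubation 30 °C for 30 min; stopped with ice-cold 25 mM Tris pH 7.4 and filtered. Nonspecific binding taken with 10 μM SQ29548. Run in triplicate.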

For the next assay, the target named is T2, Thromboxane-A synthase (Homo sapiens, UniProt P24557).
T2 sequence (P24557 whole entry): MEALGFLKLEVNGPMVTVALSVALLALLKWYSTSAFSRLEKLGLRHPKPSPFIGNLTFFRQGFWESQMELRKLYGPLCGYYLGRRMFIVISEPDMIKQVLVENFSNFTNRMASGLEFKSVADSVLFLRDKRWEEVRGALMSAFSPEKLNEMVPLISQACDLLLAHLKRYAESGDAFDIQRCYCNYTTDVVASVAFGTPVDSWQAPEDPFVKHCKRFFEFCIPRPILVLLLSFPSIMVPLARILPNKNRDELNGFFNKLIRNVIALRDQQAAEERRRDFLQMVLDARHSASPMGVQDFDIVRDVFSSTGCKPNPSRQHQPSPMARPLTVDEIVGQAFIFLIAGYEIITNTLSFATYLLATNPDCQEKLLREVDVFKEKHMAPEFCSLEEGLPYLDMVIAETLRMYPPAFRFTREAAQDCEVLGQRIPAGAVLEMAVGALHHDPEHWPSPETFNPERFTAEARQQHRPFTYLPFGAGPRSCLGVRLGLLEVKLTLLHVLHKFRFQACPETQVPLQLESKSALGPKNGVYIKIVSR
As to the kind of experiment: In vitro for inhibitory activity against thromboxane synthase. The gist of the method:
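Compound or vehicle incubated with whole human blood for 30 min at 37 °C, then serum was prepared. Serum TXB2, the stable TXA2 metabolite, was measured by radioimmunoassay. Run in triplicate.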

For `CC(OCCCNC(=O)c1coc(-c2ccc(/C(=C\CCCCC(=O)O)c3cccnc3)cc2)n1)C1CCCCC1` (configuration not stated), in the assay filed under Homo sapiens, the IC50 (in general, the concentration that gives 50% inhibition) was found to be 5000 nM. `O=C(O)CCCC/C=C(\c1ccc(-c2nc(C(=O)NCCCCOc3ccccc3)co2)cc1)c1cccnc1` returned an IC50 in the assay listed under Homo sapiens of 500 nM. Consider `O=C(O)CCCC/C=C(\c1ccc(-c2nc(C(=O)NCCc3ccccc3)co2)cc1)c1cccnc1`, for which, at Thromboxane A2 receptor, the Kd – broadly, the free concentration of one partner at which half of the binding sites on the other are occupied at equilibrium, for simple one-to-one binding – turned out to be 82.4 nM. Moreover, the IC50 against Thromboxane-A synthase was 9.4 nM.

Turning to `COc1ccc(CCCNC(=O)c2coc(-c3ccc(/C(=C\CCCCC(=O)O)c4cccnc4)cc3)n2)cc1`, binding on Thromboxane A2 receptor was put at a Kd of 119 nM. The same compound returned an IC50 against Thromboxane-A synthase of 2.7 nM. `O=C(O)CCCC/C=C(\c1ccc(-c2nc(C(=O)N[C@@H]3C[C@H]3c3ccccc3)co2)cc1)c1cccnc1` displayed an IC50 in the assay filed under Homo sapiens of 5000 nM.

On to `O=C(O)CCCC/C=C(\c1ccc(-c2nc(C(=O)NCCOCc3ccccc3)co2)cc1)c1cccnc1`, for which the affinity at Thromboxane A2 receptor, expressed as Kd, was 156 nM. Moreover, at Thromboxane-A synthase, 47.5 nM corresponded to half-maximal inhibition (IC50). The compound `O=C(O)CCCC/C=C(\c1ccc(-c2nc(C(=O)NCCCCC3CCCCC3)co2)cc1)c1cccnc1` showed an IC50 in the assay filed under Homo sapiens of 400 nM. On Thromboxane A2 receptor, `O=C(O)CCCC/C=C(\c1ccc(-c2nc(C(=O)NCCOCC3CCCCC3)co2)cc1)c1cccnc1` came in with a Kd of 43.3 nM. This compound showed a half-inhibitory concentration (IC50) against Thromboxane-A synthase of 36.7 nM. On to `CCOCCCNC(=O)c1coc(-c2ccc(/C(=C\CCCCC(=O)O)c3cccnc3)cc2)n1`, for which binding at Thromboxane A2 receptor was put at a Kd of 1400 nM. Consider `O=C(O)CCCC/C=C(\c1ccc(-c2nc(C(=O)NCCCN3CCOCC3)co2)cc1)c1cccnc1`, for which the IC50 at Thromboxane-A synthase was found to be 50.8 nM. Regarding `O=C(O)CCCC/C=C(\c1ccc(-c2nc(C(=O)NS(=O)(=O)c3ccc(Cl)cc3)co2)cc1)c1cccnc1`, the IC50 in the assay filed under Homo sapiens is 4000 nM.

Take `O=C(O)CCCCO/N=C(/c1cccnc1)c1cccc(C(F)(F)F)c1` [RIDOGREL]: the affinity at Thromboxane A2 receptor, expressed as Kd, was 8000 nM. For the same compound, the 50% inhibitory concentration (IC50) at Thromboxane-A synthase turned out to be 14.7 nM.
